From ChEMBL document CHEMBL1129492, “Structure-activity relationships among 2-substituted 5,6-dichloro-, 4,6-dichloro-, and 4,5-dichloro-1-[(2-hydroxyethoxy) methyl]- and -1-[(1,3-dihydroxy-2-propoxy) methyl]benzimidazoles” (J Med Chem, 1996) come the findings set out here.

pIC50: −log10 of the molar value.

One assay has as its system KB. The assay is described as follows: Inhibitory activity of compound against KB cell growth. The format is functional, cell-based. The settings on record: Homo sapiens. The gist of the method: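 KB cells plated at 3000-5000 cells/well and held overnight at 37 °C. Compound added in quadruplicate at six to eight concentrations, then 48 h at 37 °C in CO₂ (about two population doublings). Cells fixed with 95% ethanol, stained with 0.1% crystal violet, dye eluted with acidified ethanol and read at 570 nm. IC50 from regression.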
For `OCCOCn1cnc2c(Cl)cc(Cl)cc21`, the negative logarithm of the IC50 (pIC50) was less than 4.00.

Turning to `CNc1nc2c(Cl)c(Cl)ccc2n1COCCO`, the pIC50 was less than 4.00.

In turn, `OCCOCn1cnc2cc(Cl)c(Cl)cc21` gave a pIC50 of less than 4.00.

As to `OCCOCn1cnc2c(Cl)c(Cl)ccc21`, the negative logarithm of the IC50 (pIC50) was less than 4.00.

Compound `OCCOCn1c(Cl)nc2cc(Cl)c(Cl)cc21` gave a negative logarithm of the IC50 (pIC50) of less than 3.49.

Compound `OCCOCn1c(SCc2ccccc2)nc2c(Cl)cc(Cl)cc21` showed a negative-log IC50 (pIC50) of less than 4.00.

For `OCCOCn1c(S)nc2c(Cl)cc(Cl)cc21`, the negative-log IC50 (pIC50) was less than 4.00.

`Nc1nc2c(Cl)cc(Cl)cc2n1COCCO` had a pIC50 of less than 4.00.

The compound `OCCOCn1c(Cl)nc2c(Cl)c(Cl)ccc21` showed a pIC50 of less than 4.00.

In turn, `OCCOCn1c(S)nc2c(Cl)c(Cl)ccc21` had a negative logarithm of the IC50 (pIC50) of less than 4.00.

`OCCOCn1c(SCc2ccccc2)nc2cc(Cl)c(Cl)cc21`: the negative logarithm of the IC50 (pIC50) was 4.26.

Consider `OCCOCn1c(S)nc2cc(Cl)c(Cl)cc21`, for which the negative logarithm of the IC50 (pIC50) was less than 4.00.

Regarding `OCCOCn1c(SCc2ccccc2)nc2c(Cl)c(Cl)ccc21`, the pIC50 is 4.46.

As to `OCCOCn1c(Br)nc2c(Cl)cc(Cl)cc21`, the pIC50 is less than 4.00.

Turning to `CNc1nc2c(Cl)cc(Cl)cc2n1COCCO`, the negative-log IC50 (pIC50) is less than 4.00.

In the case of `OCCOCn1c(Br)nc2cc(Cl)c(Cl)cc21`, the pIC50 was less than 4.00.

`CN(C)c1nc2cc(Cl)c(Cl)cc2n1COCCO`: the pIC50 is less than 4.00.

For the compound `OCCOCn1c(Br)nc2c(Cl)c(Cl)ccc21`, the pIC50 is less than 4.00.

A further assay concerns HFF. Description: Visual cytotoxicity of compound on HFF cells at time of HCMV plaque enumeration. It counts as functional, cell-based. To be noted: Homo sapiens. The gist of the method:
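Stationary, uninfected HFF cells in the HCMV plaque assay were scored microscopically for cytotoxicity when plaques were enumerated, after 7 days at 37 °C.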
In the case of `OCCOCn1cnc2c(Cl)cc(Cl)cc21`, the negative logarithm of the IC50 (pIC50) was less than 4.00.

Consider `CNc1nc2c(Cl)c(Cl)ccc2n1COCCO`, for which the negative logarithm of the IC50 (pIC50) was less than 4.00.

`CNc1nc2c(Cl)cc(Cl)cc2n1COC(CO)CO` showed a pIC50 of 4.00.

The compound `OCCOCn1cnc2cc(Cl)c(Cl)cc21` had a negative-log IC50 (pIC50) of less than 4.00.

Take `OCCOCn1cnc2c(Cl)c(Cl)ccc21`: the pIC50 was less than 4.00.

The compound `OCCOCn1c(Cl)nc2cc(Cl)c(Cl)cc21` had a pIC50 of less than 3.49.

In the case of `OCCOCn1c(SCc2ccccc2)nc2c(Cl)cc(Cl)cc21`, the negative-log IC50 (pIC50) is 4.49.

As to `OCCOCn1c(S)nc2c(Cl)cc(Cl)cc21`, the negative logarithm of the IC50 (pIC50) is less than 4.00.

`OCC(CO)OCn1c(Cl)nc2c(Cl)cc(Cl)cc21` gave a pIC50 of less than 4.00.

As for `OCCOCn1c(Cl)nc2c(Cl)c(Cl)ccc21`, the negative-log IC50 (pIC50) was less than 4.00.

Take `Nc1nc2c(Cl)cc(Cl)cc2n1COC(CO)CO`: the pIC50 was 4.00.

In turn, `OCCOCn1c(S)nc2c(Cl)c(Cl)ccc21` gave a pIC50 of less than 4.00.

`OCCOCn1c(SCc2ccccc2)nc2cc(Cl)c(Cl)cc21`: the pIC50 is 4.49.

As to `OCCOCn1c(S)nc2cc(Cl)c(Cl)cc21`, the negative-log IC50 (pIC50) was 4.00.

`OCCOCn1c(SCc2ccccc2)nc2c(Cl)c(Cl)ccc21` showed a pIC50 of 4.49.

For `OCCOCn1c(Br)nc2c(Cl)cc(Cl)cc21`, the pIC50 is less than 4.00.

`CNc1nc2c(Cl)cc(Cl)cc2n1COCCO` had a negative-log IC50 (pIC50) of less than 4.00.

On to `OCCOCn1c(Br)nc2cc(Cl)c(Cl)cc21`, for which the pIC50 was less than 4.00.

With `CN(C)c1nc2cc(Cl)c(Cl)cc2n1COCCO`, the negative logarithm of the IC50 (pIC50) is less than 4.00.

Compound `OCCOCn1c(Br)nc2c(Cl)c(Cl)ccc21` showed a negative-log IC50 (pIC50) of less than 4.00.

The test system of another assay is Human alphaherpesvirus 1. Description: Antiviral activity against herpes simplex virus type 1 (HSV-1) in an ELISA assay.
Details: not given
The format is functional, organism-based. The method, boiled down:
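BSC-1 cells (10 000/well, MEM(E) + 10% calf serum) incubated overnight at 37 °C, then given drug in quadruplicate with HSV-1 at 100 PFU/well. After 3 days at 37 °C, plates were blocked and probed with HRP-conjugated rabbit anti-HSV-1 antibody and developed with tetramethylbenzidine. Absorbance was read at 450 and 570 nm. Percent reduction was taken versus virus without drug.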
A general note: ELISA stands for enzyme-linked immunosorbent assay.
Regarding `OCCOCn1cnc2c(Cl)cc(Cl)cc21`, the pIC50 was less than 4.00.

In the case of `CNc1nc2c(Cl)c(Cl)ccc2n1COCCO`, the pIC50 was less than 4.00.

`OCCOCn1cnc2cc(Cl)c(Cl)cc21` gave a negative-log IC50 (pIC50) of less than 4.00.

`OCCOCn1cnc2c(Cl)c(Cl)ccc21`: the pIC50 was less than 4.00.

For the compound `OCCOCn1c(Cl)nc2cc(Cl)c(Cl)cc21`, the negative-log IC50 (pIC50) was less than 4.00.

Compound `OCCOCn1c(SCc2ccccc2)nc2c(Cl)cc(Cl)cc21` showed a pIC50 of less than 4.00.

Regarding `OCCOCn1c(S)nc2c(Cl)cc(Cl)cc21`, the negative-log IC50 (pIC50) is less than 4.00.

`Nc1nc2c(Cl)cc(Cl)cc2n1COCCO` showed a pIC50 of 4.00.

Compound `OCCOCn1c(Cl)nc2c(Cl)c(Cl)ccc21` gave a pIC50 of less than 4.00.

With `OCCOCn1c(S)nc2c(Cl)c(Cl)ccc21`, the negative logarithm of the IC50 (pIC50) is less than 4.00.

In the case of `OCCOCn1c(SCc2ccccc2)nc2cc(Cl)c(Cl)cc21`, the pIC50 was 4.35.

In turn, `OCCOCn1c(S)nc2cc(Cl)c(Cl)cc21` gave a negative logarithm of the IC50 (pIC50) of less than 4.00.

`OCCOCn1c(SCc2ccccc2)nc2c(Cl)c(Cl)ccc21` had a pIC50 of less than 4.00.

Turning to `CN(C)c1nc2c(Cl)cc(Cl)cc2n1COCCO`, the pIC50 was less than 4.00.

As to `OCCOCn1c(Br)nc2c(Cl)cc(Cl)cc21`, the negative-log IC50 (pIC50) was less than 4.00.

In turn, `CNc1nc2c(Cl)cc(Cl)cc2n1COCCO` showed a pIC50 of less than 4.00.

`OCCOCn1c(Cl)nc2c(Cl)cc(Cl)cc21` gave a pIC50 of less than 4.00.

Consider `OCCOCn1c(Br)nc2cc(Cl)c(Cl)cc21`, for which the pIC50 was less than 4.00.

The compound `CN(C)c1nc2cc(Cl)c(Cl)cc2n1COCCO` showed a pIC50 of less than 4.00.

Take `OCCOCn1c(Br)nc2c(Cl)c(Cl)ccc21`: the pIC50 is less than 4.00.

Another assay relates to Human betaherpesvirus 5. Description: Antiviral activity against human cytomegalovirus (HCM virus) in plaque assay. It counts as functional, organism-based.
Details: not given
The gist of the method: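 HCMV Towne strain (plaque-purified P_O) at ca. 100 PFU/cm² on HFF cell sheets. After adsorption, compound in growth medium was added to duplicate wells at four to eight concentrations. Incubated 7 days at 37 °C, then crystal violet staining and microscopic plaque counts. Percent plaque reduction versus no drug; IC50 from regression lines.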
For the compound `OCCOCn1cnc2c(Cl)cc(Cl)cc21`, the pIC50 was less than 4.00.

Compound `CNc1nc2c(Cl)c(Cl)ccc2n1COCCO` gave a negative-log IC50 (pIC50) of less than 4.00.

Consider `CNc1nc2c(Cl)cc(Cl)cc2n1COC(CO)CO`, for which the pIC50 was less than 4.00.

`OCCOCn1cnc2cc(Cl)c(Cl)cc21` showed a pIC50 of less than 4.00.

Consider `OCCOCn1cnc2c(Cl)c(Cl)ccc21`, for which the pIC50 was less than 4.00.

Take `OCCOCn1c(Cl)nc2cc(Cl)c(Cl)cc21`: the pIC50 is less than 3.49.

`OCCOCn1c(SCc2ccccc2)nc2c(Cl)cc(Cl)cc21` showed a negative logarithm of the IC50 (pIC50) of 4.30.

`OCCOCn1c(S)nc2c(Cl)cc(Cl)cc21` showed a pIC50 of less than 4.00.

Compound `Nc1nc2c(Cl)cc(Cl)cc2n1COCCO` had a negative-log IC50 (pIC50) of less than 4.00.

Compound `OCC(CO)OCn1c(Cl)nc2c(Cl)cc(Cl)cc21` showed a negative-log IC50 (pIC50) of less than 4.00.

As for `OCCOCn1c(Cl)nc2c(Cl)c(Cl)ccc21`, the pIC50 was less than 4.00.

For the compound `Nc1nc2c(Cl)cc(Cl)cc2n1COC(CO)CO`, the pIC50 was less than 4.00.

In turn, `OCCOCn1c(S)nc2c(Cl)c(Cl)ccc21` showed a pIC50 of less than 4.00.

On to `OCCOCn1c(SCc2ccccc2)nc2cc(Cl)c(Cl)cc21`, for which the pIC50 is 4.40.

Turning to `OCCOCn1c(S)nc2cc(Cl)c(Cl)cc21`, the negative-log IC50 (pIC50) is less than 4.00.

Turning to `OCCOCn1c(SCc2ccccc2)nc2c(Cl)c(Cl)ccc21`, the negative logarithm of the IC50 (pIC50) is 4.52.

For `CN(C)c1nc2c(Cl)cc(Cl)cc2n1COCCO`, the pIC50 was less than 4.00.

In turn, `OCCOCn1c(Br)nc2c(Cl)cc(Cl)cc21` showed a pIC50 of less than 4.00.

Compound `CNc1nc2c(Cl)cc(Cl)cc2n1COCCO` had a pIC50 of less than 4.00.

For the compound `OCCOCn1c(Cl)nc2c(Cl)cc(Cl)cc21`, the pIC50 is less than 4.00.

As to `OCCOCn1c(Br)nc2cc(Cl)c(Cl)cc21`, the pIC50 is less than 4.00.

For `CN(C)c1nc2cc(Cl)c(Cl)cc2n1COCCO`, the negative logarithm of the IC50 (pIC50) was less than 4.00.

`OCCOCn1c(Br)nc2c(Cl)c(Cl)ccc21` showed a pIC50 of less than 4.00.

The pIC50 is the IC50 on a negative log10 scale, so that one unit is a factor of ten.
